Data on 31 sequences can be found in the array DNA melting data of Ke et al. (doi:10.1101/2024.01.08.574731).

A short description of data set [1]: folding enthalpy; higher = less favourable; fluorescence melt of hairpins on a sequencing array, two-state fit. The conditions noted are these: sodium 0.088 M. In short, it runs like this:
(§1)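 Two-state fits, bootstrapped, provided melting temperature and folding enthalpy from Cy3 fluorescence normalised to pre-quench Cy3 and to control constructs. Library hairpins with annealed Cy3 and quencher oligos were imaged on a sequenced MiSeq flow cell in 50 mM Na-HEPES pH 8.0, 25 mM NaCl, at 2.5 °C intervals up to 60 °C. Four replicates were combined with inverse-variance weighting. A 9.35 °C upward shift was applied to fitted temperatures to match UV melts.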

The nature of data set [2]: melting temperature; fluorescence melt of hairpins on a sequencing array, two-state fit, raised by 9.35 °C to match UV melts. Conditions: sodium 0.088 M. In short, it runs like this:
as §1

Turning to CGCAACGGAAACGTCGCG (((.(((....))).))), in data set [1], the folding enthalpy was -42.6 kcal/mol. Moreover, the Tm in data set [2] came to 52.1 °C.
Regarding CGCAACGGAAACGTGCG (((.(((....)))))), the folding enthalpy in data set [1] is -31.8 kcal/mol. Also, the Tm in data set [2] was 56.5 °C.
For CGCAAGCGGAAACGCGCG (((..(((....)))))), the folding enthalpy in data set [1] is -22 kcal/mol. The Tm in data set [2] came out at 56.9 °C.
Taken in the same sequence, the figures for CGCAATCGGAAACGAGCG (((..(((....)))))) were -25.4 kcal/mol and 42.4 °C.
Regarding CGCACACGGAAACGTGCG (((..(((....)))))), the folding enthalpy in data set [1] is -22 kcal/mol. For the same sequence, the Tm in data set [2] worked out at 52.9 °C.
Taken in the same sequence, the figures for CGCACGGAAACGTTGGCG ((((((....)))..))) were -37.8 kcal/mol and 45.4 °C.
CGCCAACGGAAACGTGCG (((..(((....)))))): the folding enthalpy in data set [1] was -26 kcal/mol. In addition, the Tm in data set [2] was 45.5 °C.
For CGCCAGCGGAAACGCGCG (((..(((....)))))), in that order: -23.4 kcal/mol and 50.6 °C.
For CGCCCCGGAAACGGAGCG (((.(((....))).))), the folding enthalpy in data set [1] was -39.3 kcal/mol. The Tm in data set [2] stood at 56.5 °C.
Taken in the same sequence, the figures for CGCCCCGGAAACGGTGCG (((.(((....))).))) were -49.4 kcal/mol and 53.9 °C.
Take CGCCCGCGGAAACGCGCG (((..(((....)))))): the folding enthalpy in data set [1] is -8.68 kcal/mol. Further, in data set [2], the Tm is 42.4 °C.
In the case of CGCCGCCGGAAACGGGCG (((..(((....)))))), the folding enthalpy in data set [1] is -16.5 kcal/mol. The Tm in data set [2] stood at 51.9 °C.
Consider CGCCGCGGAAACGCTGCG (((.(((....))).))), for which the folding enthalpy in data set [1] was -37.6 kcal/mol. The Tm in data set [2] came to 57.6 °C.
For CGCCTCGGAAACGACGCG (((.(((....))).))), in that order: -33.9 kcal/mol and 45.7 °C.
For CGCCTCGGAAACGATGCG (((.(((....))).))), the folding enthalpy in data set [1] was -48 kcal/mol. Moreover, the Tm in data set [2] is 49.9 °C.
Taken in the same sequence, the figures for CGCCTTCGGAAACGAGCG (((..(((....)))))) were -13.6 kcal/mol and 36.3 °C.
As for CGCGACGGAAACGTGCG (((.(((....)))))), in data set [1], the folding enthalpy was -28.3 kcal/mol. Also, the Tm in data set [2] turned out to be 55.3 °C.
Taken in the same sequence, the figures for CGCGCGGAAACGCAAGCG ((((((....)))..))) were -34 kcal/mol and 56.8 °C.
Take CGCGCGGAAACGCACGCG ((((((....)))..))): the folding enthalpy in data set [1] is -22.1 kcal/mol. Moreover, the Tm in data set [2] came to 57.1 °C.
For CGCGGAAAAGTCCGCG ((((((....)))))), in that order: -38.4 kcal/mol and 60.9 °C.
In the case of CGCGGAAAATCCGCG ((((((...)))))), the folding enthalpy in data set [1] is -42.4 kcal/mol. For the same sequence, in data set [2], the Tm was 62.3 °C.
For CGCGGAAAATTCCGCG ((((((....)))))), in that order: -32 kcal/mol and 68.3 °C.
Taken in the same sequence, the figures for CGCGGAAAGATCCGCG ((((((....)))))) were -33.8 kcal/mol and 64.2 °C.
Turning to CGCGGAACATCCGCG ((((((...)))))), the folding enthalpy in data set [1] is -27.5 kcal/mol. For the same sequence, the Tm in data set [2] amounted to 69 °C.
Taken in the same sequence, the figures for CGCGGAAGATCCGCG ((((((...)))))) were -26.5 kcal/mol and 69.1 °C.
Taken in the same sequence, the figures for CGCGGACAATCCGCG ((((((...)))))) were -26.4 kcal/mol and 67.7 °C.
On to CGCGGACGATTCCGCG ((((((....)))))), for which the folding enthalpy in data set [1] is -29.1 kcal/mol. Besides, the Tm in data set [2] was found to be 69 °C.
Taken in the same sequence, the figures for CGCGGACGGATCCGCG ((((((....)))))) were -28.8 kcal/mol and 68.7 °C.
Taken in the same sequence, the figures for CGCGGAGCTGTCCGCG ((((((....)))))) were -20.9 kcal/mol and 67.1 °C.
As to CGCGGAGCTTTCCGCG ((((((....)))))), in data set [1], the folding enthalpy was -20.8 kcal/mol. The Tm in data set [2] was determined as 68.2 °C.
For CGCGGATCTCTCCGCG ((((((....)))))), in that order: -51 kcal/mol and 66.8 °C.
